ChEMBL document CHEMBL4411332, “Deciphering the Role of Intramolecular Networking in Cholic Acid-Peptide Conjugates on the Lipopolysaccharide Surface in Combating Gram-Negative Bacterial Infections” (J Med Chem, 2019)
Values after ≈ are worked out from the molar mass of the structure shown. Active and inactive are the calls of the source. No cut-off for these calls is given here.

How the values were obtained:
Escherichia coli [1] = assay: Antibacterial activity against Escherichia coli by broth dilution assay; format: functional
Outline: (§1)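 MIC99 by broth-dilution assay; antibacterial and culture details are in the Supporting Information.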

Acinetobacter baumannii = assay: Antibacterial activity against Acinetobacter baumannii by broth dilution assay; format: functional; outline: as §1
Erythrocyte = assay: Hemolytic activity against human RBC incubated for 1 hr; format: ADME, cell-based
A549 = assay: Cytotoxicity against human A549 cells incubated for 48 hrs by MTT assay; format: cell-based; details: a549, 48 h
Klebsiella pneumoniae = assay: Antibacterial activity against Klebsiella pneumoniae by broth dilution assay; format: functional; outline: as §1
Escherichia coli [2] = assay: Antibacterial activity against Escherichia coli isolate 6/23 infected in wound areas of BALB/c mouse assessed as reduction in colony forming units at 40 mg/kg dosed thrice daily for 4 days starting 6 hrs post infection and measured on day 5; format: functional, organism-based
Escherichia coli [3] = assay: Bactericidal activity against persistent form of Escherichia coli assessed as reduction in colony forming units by fluorescent based time-kill assay; format: functional, organism-based
Escherichia coli [4] = assay: Bactericidal activity against stationary form of Escherichia coli assessed as reduction in colony forming units by fluorescent based time-kill assay; format: functional, organism-based
Escherichia coli [5] = assay: Antimicrobial activity against compound-pre-treated Escherichia coli by broth dilution assay based drug resistance development assay; format: functional, organism-based
Outline: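 E. coli pre-treated with compound, then MIC₉₉ redetermined by broth-dilution assay in four replicates; reported as fold change in MIC₉₉ relative to starting value to assess resistance development.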

C[C@H](N)C(=O)NCC(=O)O[C@@H]1CC[C@@]2(C)[C@@H](C1)C[C@@H](OC(=O)CNC(=O)[C@H](C)N)[C@@H]1[C@@H]2C[C@H](OC(=O)CNC(=O)[C@H](C)N)[C@]2(C)[C@@H]([C@H](C)CCC(=O)OCc3ccccc3)CC[C@@H]12
MIC99 (Escherichia coli [1]): 8 to 128 µM (≈ 7.06 to 113 µg/mL)

CC[C@H](C)[C@H](N)C(=O)NCC(=O)O[C@@H]1CC[C@@]2(C)[C@@H](C1)C[C@@H](OC(=O)CNC(=O)[C@@H](N)[C@@H](C)CC)[C@@H]1[C@@H]2C[C@H](OC(=O)CNC(=O)[C@@H](N)[C@@H](C)CC)[C@]2(C)[C@@H]([C@H](C)CCC(=O)OCc3ccccc3)CC[C@@H]12
MIC99 (Acinetobacter baumannii): 16 µM (≈ 16.1 µg/mL)
Activity (Erythrocyte): Toxic
Activity (A549): Toxic
MIC99 (Klebsiella pneumoniae): 16 µM (≈ 16.1 µg/mL)
MIC99 (Escherichia coli [1]): 8 µM (≈ 8.07 µg/mL)

CC1(C)S[C@@H]2[C@H](NC(=O)[C@H](N)c3ccccc3)C(=O)N2[C@H]1C(=O)O
Activity (Escherichia coli [2]): inactive
Activity (Escherichia coli [3]): inactive
Activity (Escherichia coli [4]): inactive

CSCC[C@H](N)C(=O)NCC(=O)O[C@@H]1CC[C@@]2(C)[C@@H](C1)C[C@@H](OC(=O)CNC(=O)[C@@H](N)CCSC)[C@@H]1[C@@H]2C[C@H](OC(=O)CNC(=O)[C@@H](N)CCSC)[C@]2(C)[C@@H]([C@H](C)CCC(=O)OCc3ccccc3)CC[C@@H]12
MIC99 (Escherichia coli [1]): 8 to 128 µM (≈ 8.51 to 136 µg/mL)

NC[C@@H]1O[C@H](O[C@H]2[C@@H](O)[C@H](O[C@@H]3[C@@H](O)[C@H](N)C[C@H](N)[C@H]3O[C@H]3O[C@H](CN)[C@@H](O)[C@H](O)[C@H]3N)O[C@@H]2CO)[C@H](N)[C@@H](O)[C@@H]1O
Activity (Escherichia coli [5]): inactive
